According to PMC7497186 (The Journal of Pharmacy and Pharmacology, 2020):
Where two headings read alike, the source gives them in different places.

Legend:
[1] = biological target: T1, human recombinant 5-LOX (Homo sapiens, UniProt P09917); assay: 5-LOX inhibition, UV-Vis spectrophotometric assay; assay type: biochemical; settings: for inhibition at 10 µM: read-out: % inhibition of 5-LOX
T1 sequence (P09917 1-674): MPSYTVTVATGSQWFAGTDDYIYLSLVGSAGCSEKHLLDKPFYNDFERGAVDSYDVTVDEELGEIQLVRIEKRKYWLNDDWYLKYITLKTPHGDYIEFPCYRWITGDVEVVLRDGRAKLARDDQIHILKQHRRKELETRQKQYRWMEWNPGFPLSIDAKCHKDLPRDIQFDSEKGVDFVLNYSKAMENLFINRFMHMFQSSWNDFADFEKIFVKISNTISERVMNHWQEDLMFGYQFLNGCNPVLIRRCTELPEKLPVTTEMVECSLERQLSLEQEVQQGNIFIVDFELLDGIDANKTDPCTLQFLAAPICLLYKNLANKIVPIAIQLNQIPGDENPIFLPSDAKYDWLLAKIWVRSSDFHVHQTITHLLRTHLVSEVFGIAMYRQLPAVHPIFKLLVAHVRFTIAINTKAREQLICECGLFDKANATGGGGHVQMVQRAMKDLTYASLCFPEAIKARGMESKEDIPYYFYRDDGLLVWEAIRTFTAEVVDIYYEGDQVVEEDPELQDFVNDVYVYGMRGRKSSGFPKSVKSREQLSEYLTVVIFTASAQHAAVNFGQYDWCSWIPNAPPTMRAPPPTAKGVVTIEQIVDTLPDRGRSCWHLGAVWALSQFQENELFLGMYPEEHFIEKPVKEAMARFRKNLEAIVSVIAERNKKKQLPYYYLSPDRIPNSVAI
How it was run: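 Human recombinant 5-LOX (0.5 unit/ml final) pre-incubated 5 min at RT in the dark with test compound, CaCl2 (0.4 mm final), L-α-phosphatidylcholine type II-S (24 µg/ml final) and ATP (0.2 mm final). Reaction started with arachidonic acid (50 µm final) in quartz microcuvettes. 5-HpETE conjugated diene formation followed as absorbance increase at 234 nm (ε = 25 000 M−1 cm−1).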

[2] = system: THP-1 macrophages; assay: Cytotoxicity, acid phosphatase assay, THP-1 macrophages; assay type: cell-based, human; settings: 10, 30 and 50 µM, 24 h
How it was run: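 THP-1 monocytes seeded at 4 × 10^4 per well, PMA-differentiated for 48 h, then rested for 3 days. Macrophages exposed to test compound for 24 h and washed with PBS. p-Nitrophenyl phosphate substrate (sodium acetate, 0.1% Triton X-100, pH 5.5) added for 1 h at 37°C in the dark. Stopped with NaOH; read at 405 nm. Mean ± SEM, n = 4.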

[3] = system: TNF-α in THP-1 macrophages; assay: Cytokine profiling THP-1 macrophages: TNF-α; assay type: cell-based, human; settings: for level of TNF-α: CTRL 1 22.305 ± 2.753; for inhibition at 10 µM: Homo sapiens, THP-1, read-out: % inhibition of TNF-α
[4] = system: IL-8 from LPS-induced SW480 cells; assay: IL-8 from LPS-induced SW480 cells; assay type: cell-based, human; settings: for level of IL-8: 10 µM, LPS-induced SW480 cells, CTRL 1 3.324 ± 0.076; for inhibition at 10 µM: Homo sapiens, SW480, read-out: % inhibition of IL-8 over CTRL 1
[5] = system: nitric oxide (NO) released from SW480 cells; assay: Nitric oxide inhibition, GREISS assay, LPS-induced SW480 cells; assay type: cell-based, human; settings: for inhibition at 10 µM: SW480, read-out: % inhibition of NO released; for % inhibition of NO released: 10 µM, mean ± SEM, n = 3
How it was run: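 SW480 cells stimulated with 1 µg/ml S. typhimurium LPS plus IFN-γ for 48 h at 37°C, 5% CO2. Fresh supernatant mixed with an equal volume of sulphanilamide for 10 min at RT in the dark, then NED added for 20 min. Absorbance read at 540 nm; nitrite quantified against a 0–100 NO2 standard curve. Mean ± SEM, n = 3.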

[6] = system: DSS colitis mice; settings: cited from earlier work
[7] = system: SW480 cells; assay: Cytotoxicity, acid phosphatase assay, SW480 cells; assay type: cell-based, human; settings: 10, 30 and 50 µM, 24 h
How it was run: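 SW480 cells seeded at 4 × 10^4 per well 24 h before compound exposure, then exposed to test compound for 24 h. Wells washed with PBS. Acid phosphatase substrate (p-nitrophenyl phosphate in sodium acetate, 0.1% Triton X-100, pH 5.5) added for 1 h at 37°C, 5% CO2, in the dark. Stopped with NaOH; absorbance read at 405 nm. Mean ± SEM, n = 4.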

[8] = system: IL-6 in THP-1 macrophages; assay: Cytokine profiling THP-1 macrophages: IL-6; assay type: cell-based, human; settings: for level of IL-6: 24 h, CTRL 1 1.666 ± 0.256; for inhibition at 10 µM: Homo sapiens, THP-1, read-out: IL-6 inhibition over CTRL 1
[9] = system: IL-10−/− colitis mice; settings: IL-10 -/- murine model of colitis; cited from earlier work
[10] = system: nitric oxide (NO) released from SW480 cells; settings: read-out: IC50 NO inhibition, reported value; literature value; cited from earlier work
[11] = system: IL-1β in THP-1 macrophages; assay: Cytokine profiling THP-1 macrophages: IL-1β; assay type: cell-based, human; settings: 10 µM, LPS-stimulated THP-1 macrophages; CTRL 1 0.329 ± 0.042
[12] = 10 µM, LPS-stimulated THP-1 macrophages
[13] = Homo sapiens, SW480, read-out: IC50 NO inhibition

| Compound | level of TNF-α [3, 12] [pg/µg ml] | level of IL-8 [4] [pg/µg ml] | inhibition at 10 µM [4] [%] | IC50 [5, 13] [µM] | level of IL-6 [8, 12] [pg/µg ml] | inhibition at 10 µM [1] [%] | % inhibition of NO released ([5]; LPS-induced SW480 cells) | further results |
| --- | --- | --- | --- | --- | --- | --- | --- | --- |
| CC(Cc1ccc(O)c(O)c1)C(C)Cc1ccc(O)c(O)c1 (stereo not drawn) [NDGA, nordihydroguaiaretic acid, reference compound] | – | – | – | – | – | – | – | % inhibition of 5-LOX ([1]; screened at 10 µM, mean ± SEM, n = 3): 51.92 ± 1.01% |
| O=C(O)c1ccc(C[C@@]2(C3=Cc4ccccc4C3)Cc3ccccc3[C@H]2O)cc1 [compound 2, 4-(((1'S,2'S)-1'-hydroxy-1',3'-dihydro-1H,2'H-[2,2'-biinden]-2'-yl)methyl)benzoic acid] | 11.613 ± 0.162 | 2.529 ± 0.058 | 23.9 | 19.7 ± 7.88 | 0.132 ± 0.038 | 45.3 ± 5.28 | – | cytotoxicity in THP-1 macrophages [2]: no cytotoxicity effects; inhibition at 10 µM [3]: 45.2%; inhibition at 10 µM ([5]; Homo sapiens): 56.5 ± 3.09%; colon cytokine levels of TNFα, IL-6 and IL1b ([6]; DSS colitis mice): reduced; DAI ([6]; acute 5% DSS murine model of colitis): reduced; MPO activity, a measure of inflammatory cell infiltration ([6]; murine model of colitis, model not given): significantly reduced; cytotoxicity in SW480 cells [7]: no cytotoxicity effects; inhibition at 10 µM [8]: 92.1%; DAI [9]: reduced |
| O=C(O)c1ccc(C[C@@]2(C3=Cc4ccccc4C3)Cc3ccccc3C2=O)cc1 [compound 6, (S)-4-((1'-oxo-1',3'-dihydro-1H,2'H-[2,2'-biinden]-2'-yl)methyl)benzoic acid] | – | – | – | – | – | – | inhibited NO production | – |
| O=C(O)c1ccc(CC2(C3=Cc4ccccc4C3)Cc3ccccc3C2)cc1 [compound 7, 4-((1',3'-dihydro-1H,2'H-[2,2'-biinden]-2'-yl)methyl)benzoic acid] | – | 2.676 ± 0.142 | 19.5 | – | – | 39.7 ± 4.95 | inhibited NO production | cytotoxicity in THP-1 macrophages [2]: no cytotoxicity effects; cytotoxicity in SW480 cells [7]: no cytotoxicity effects; IL-6 inhibition over CTRL 1 [8, 12]: less potent but statistically significant |
| O[C@@H]1c2ccccc2C[C@@]1(Cc1ccccc1)C1=Cc2ccccc2C1 [compound 8, (1S,2S)-2-benzyl-2,3-dihydro-1H,1'H-[2,2'-biinden]-1-ol] | 14.193 ± 1.685 | 2.288 ± 0.059 | 31.2 | – | 0.075 ± 0.019 | – | – | inhibition at 10 µM [3]: 33%; inhibition at 10 µM [8]: 95.5% |
| O=C1c2ccccc2C[C@@]1(Cc1ccccc1)C1=Cc2ccccc2C1 [compound 9, (S)-2-benzyl-2,3-dihydro-1H,1'H-[2,2'-biinden]-1-one] | – | – | – | 20.5 ± 2.89 | – | – | inhibited NO production | – |
| C[C@]12CCC(=O)C=C1CC[C@@H]1[C@@H]2[C@@H](O)C[C@@]2(C)[C@H]1CC[C@]2(O)C(=O)CO [hydrocortisone, reference compound] | – | – | – | 48.7 | – | – | – | inhibition at 10 µM ([5]; Homo sapiens): 43.5 ± 12.3% |
| CC(c1cc2ccccc2s1)N(O)C(N)=O (stereo not drawn) [zileuton, reference compound] | – | – | – | – | – | 45.2 ± 5.36 | – | – |
| COc1c(O)cc2oc3cc(O)c(CC=C(C)C)c(O)c3c(=O)c2c1CC=C(C)C [α-mangostin, reference compound] | – | – | – | – | – | – | 61.63 ± 7.50% | IC50 [10]: 12.2 µM; IC50 ([5]; read-out: IC50 NO inhibition, LPS-induced SW480 cells): 8.87 ± 1.18 µM |
| Infliximab: positive control; anti-TNF-α therapy for IBD treatment | 0.002 ± 0 | – | – | – | 0.924 ± 0.180 | – | – | % inhibition of TNF-α [3, 12]: 99.98%; level of IL-1β [11]: 0.329 ± 0.059 pg/µg ml |
